This note sets out measurements from EPA's CvTdb concentration-time database.

In data set [1] the test system is Rat. Nature of the data set: concentration in plasma after dosing. Conditions: dosed: Wyeth-14643, 2.0 mg/kg, oral, Male, Sprague-Dawley.
The subject of data set [2] is Rat. The data set can be described thus: concentration in plasma after dosing. To be noted: 1 h; dosed: Wyeth-14643; 1.0 mg/kg; oral; Male; Sprague-Dawley.
The subject of data set [3] is Rat. The data set can be described thus: concentration in plasma after dosing. Conditions: 5 h; dosed: Bis 2-Chloroethoxy Methane; 20 mg/kg; iv; Female; F344.
Data set [4] concerns Rat. Nature of the data set: concentration in plasma after dosing. Conditions: 6 h; dosed: Bis 2-Chloroethoxy Methane; 20 mg/kg; iv; Female; F344.
Data set [5] relates to Rat. The data set can be described thus: concentration in plasma after dosing. To be noted: 2 h; dosed: Bis 2-Chloroethoxy Methane; 20 mg/kg; iv; Male; F344.
The subject of data set [6] is Rat. The data set can be described thus: concentration in heart after dosing. Conditions: 6 h; dosed: Bis 2-Chloroethoxy Methane; 20 mg/kg; iv; Female; F344.
Data set [7] concerns Rat. The data set can be described thus: concentration in thymus after dosing. Conditions: 40 min; dosed: Bis 2-Chloroethoxy Methane; 20 mg/kg; iv; Female; F344.
Data set [8] deals with Rat. The data set can be described thus: concentration in thymus after dosing. Conditions: 10 min; dosed: Bis 2-Chloroethoxy Methane; 20 mg/kg; iv; Male; F344.
Data set [9] has as its system Rat. The data set can be described thus: concentration in heart after dosing. To be noted: 20 min; dosed: Bis 2-Chloroethoxy Methane; 20 mg/kg; iv; Male; F344.
For data set [10], the system named is Rat. The data set can be described thus: concentration in heart after dosing. To be noted: 6 h; dosed: Bis 2-Chloroethoxy Methane; 20 mg/kg; iv; Male; F344.
In data set [11] the test system is Rat. The data set can be described thus: concentration in thymus after dosing. Conditions: 3 h; dosed: Bis 2-Chloroethoxy Methane; 20 mg/kg; iv; Male; F344.
For data set [12], the system named is Rat. Nature of the data set: concentration in liver after dosing. Conditions: 20 min; dosed: Bis 2-Chloroethoxy Methane; 20 mg/kg; iv; Female; F344.
In data set [13] the test system is Rat. The data set can be described thus: concentration in thymus after dosing. To be noted: 3 h; dosed: Bis 2-Chloroethoxy Methane; 20 mg/kg; iv; Female; F344.
Data set [14] has as its system Rat. Nature of the data set: concentration in plasma after dosing. To be noted: 10 min; dosed: Bis 2-Chloroethoxy Methane; 20 mg/kg; iv; Male; F344.
Data set [15] relates to Rat. Nature of the data set: concentration in plasma after dosing. Conditions: dosed: Fluorotelomer alcohol 8+2, 12 mg/kg, iv, Male, F344.
Data set [16] concerns Rat. The data set can be described thus: concentration in liver after dosing. Conditions: 6 h; dosed: Fluorotelomer alcohol 8+2; 80 mg/kg; oral; Female; Harlan Sprague Dawley.
The test system of data set [17] is Rat. Nature of the data set: concentration in plasma after dosing. To be noted: 2 h; dosed: Di-n-butyl phthalate; 20 mg/kg; iv; Male; Sprague-Dawley.
Data set [18] has as its system Rat. The data set can be described thus: concentration in plasma after dosing. To be noted: 1 h; dosed: Di-n-butyl phthalate; 20 mg/kg; iv; Male; Sprague-Dawley.
In data set [19] the test system is Rat. The data set can be described thus: concentration in plasma after dosing. Conditions: 20 min; dosed: Di-n-butyl phthalate; 50 mg/kg; oral; Male; Sprague-Dawley.
Data set [20] has as its system Rat. The data set can be described thus: concentration in plasma after dosing. To be noted: 20 h; dosed: Di-n-butyl phthalate; 200 mg/kg; oral; Male; Sprague-Dawley.
Data set [21] deals with Rat. The data set can be described thus: concentration in plasma after dosing. To be noted: 15 h; dosed: Di-n-butyl phthalate; 50 mg/kg; oral; Male; Sprague-Dawley.
Data set [22] has as its system Rat. Nature of the data set: concentration in brain after dosing. To be noted: 864 h; dosed: Perfluorodecanoic acid; 10 mg/kg; oral; Female; Harlan Sprague Dawley.
The test system of data set [23] is Rat. Nature of the data set: concentration in plasma after dosing. To be noted: 9 h; dosed: Primidone; 130 mg/kg; oral; Female; F344.
Data set [24] concerns Rat. The data set can be described thus: concentration in plasma after dosing. To be noted: 1.5 h; dosed: Primidone; 130 mg/kg; oral; Female; F344.
Data set [25] has as its system Rat. The data set can be described thus: concentration in thymus after dosing. Conditions: 10 min; dosed: Thiodiglycolic Acid; 20 mg/kg; iv; Female; Harlan Sprague Dawley.
Data set [26] deals with Rat. The data set can be described thus: concentration in plasma after dosing. To be noted: 2 h; dosed: Thiodiglycolic Acid; 20 mg/kg; iv; Female; Harlan Sprague Dawley.
Data set [27] concerns Rat. Nature of the data set: concentration in heart after dosing. To be noted: 5.333 h; dosed: Thiodiglycolic Acid; 20 mg/kg; iv; Female; Harlan Sprague Dawley.
Data set [28] concerns Rat. Nature of the data set: concentration in liver after dosing. To be noted: 4 h; dosed: Thiodiglycolic Acid; 20 mg/kg; iv; Male; Harlan Sprague Dawley.
In data set [29] the test system is Rat. The data set can be described thus: concentration in liver after dosing. To be noted: 8 h; dosed: Thiodiglycolic Acid; 20 mg/kg; iv; Female; Harlan Sprague Dawley.
Data set [30] relates to Rat. The data set can be described thus: concentration in plasma after dosing. To be noted: 4 h; dosed: Thiodiglycolic Acid; 20 mg/kg; iv; Female; Harlan Sprague Dawley.
Data set [31] deals with Rat. Nature of the data set: concentration in liver after dosing. Conditions: 20 min; dosed: Thiodiglycolic Acid; 20 mg/kg; iv; Female; F344.
The test system of data set [32] is Rat. Nature of the data set: concentration in heart after dosing. Conditions: 40 min; dosed: Thiodiglycolic Acid; 20 mg/kg; iv; Female; Harlan Sprague Dawley.
Data set [33] concerns Rat. The data set can be described thus: concentration in thymus after dosing. To be noted: 1 h; dosed: Thiodiglycolic Acid; 20 mg/kg; iv; Male; Harlan Sprague Dawley.
The subject of data set [34] is Rat. The data set can be described thus: concentration in plasma after dosing. Conditions: 20 min; dosed: dichloroacetic acid; 10 mg/kg; iv; Male; F344.
Data set [35] has as its system Rat. Nature of the data set: concentration in plasma after dosing. To be noted: 5 min; dosed: dichloroacetic acid; 10 mg/kg; iv; Male; F344.
For data set [36], the system named is human. The data set can be described thus: concentration in plasma after dosing; negative times count back from the end of exposure. Conditions: dosed: trichloroethylene, 100 ppm, inhalation, duration: 4 hr, person. In short, it runs like this: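 A PubMed search, classifier screening and manual review identified published in vivo toxicokinetic studies, which together with two structured collections supplied concentration-versus-time and amount-versus-time points. Points were mostly digitised from plot screenshots with WebPlotDigitizer, otherwise copied from tables. Dose, route, subject details and medium were hand-curated from each paper, and sampling and analytical methods are those of the sources, often unreported.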

In the case of `Cc1cccc(Nc2cc(Cl)nc(SCC(=O)O)n2)c1C`, the concentration in plasma stood at 904 ng/mL in data set [1] (1 h), 200 ng/mL in data set [1] (6 h) and 828 ng/mL in [2].

As for `ClCCOCOCCCl` [Bis 2-Chloroethoxy Methane], the concentration in plasma was 17.2 ng/mL in data set [3], 17.6 ng/mL in [4], 99.4 ng/mL in data set [5] and 9480 ng/mL in data set [14]. In addition, the concentration in heart came to 28.6 ng/g in data set [6], 7220 ng/g in [9] and 19.3 ng/g in [10]. Also, the concentration in thymus worked out at 6590 ng/g in data set [7], 34400 ng/g in [8], 394 ng/g in data set [11] and 448 ng/g in data set [13]. In data set [12], this compound came in with a concentration in liver of 1090 ng/g.

On to `OCCC(F)(F)C(F)(F)C(F)(F)C(F)(F)C(F)(F)C(F)(F)C(F)(F)C(F)(F)F` [Fluorotelomer alcohol 8+2], for which the values for the concentration in plasma in data set [15] (0.25 h) and in data set [15] (24 h) were 1710 ng/mL and 3.59 ng/mL, respectively. In addition, in data set [16], the concentration in liver is 2430 ng/g.

Regarding `CCCCOC(=O)c1ccccc1C(=O)O` [Mono-n-butyl phthalate], the concentration in plasma in data set [17] is 1670 ng/mL; in data set [18] it was 3480 ng/mL; in data set [19], 32400 ng/mL; in [20] it was 1290 ng/mL; in [21] it was 530 ng/mL.

`O=C(O)C(F)(F)C(F)(F)C(F)(F)C(F)(F)C(F)(F)C(F)(F)C(F)(F)C(F)(F)C(F)(F)F` [Perfluorodecanoic acid]: in [22], the concentration in brain was found to be 1220 ng/g.

As for `CCC1(c2ccccc2)C(=O)NC(=O)NC1=O` [Phenobarbital], the concentration in plasma in data set [23] worked out at 2440 ng/mL; in data set [24], 990 ng/mL.

Take `O=C(O)CSCC(=O)O` [Thiodiglycolic Acid]: the concentration in thymus is 7780 ng/g in [25] and 1900 ng/g in data set [33]. In addition, the concentration in plasma is 1560 ng/mL in [26] and 324 ng/mL in data set [30]. Also, the values for the concentration in heart in data set [27] and in [32] were 321 ng/g and 2840 ng/g, respectively. For the same compound, the results for the concentration in liver in data set [28], in data set [29] and in data set [31] were 43400 ng/g, 29000 ng/g and 174000 ng/g, respectively.

`O=C(O)C(Cl)Cl` [dichloroacetic acid]: the concentration in plasma in [34] is 2320 ng/mL; in data set [35], 15100 ng/mL; in [36] (0 h) it was 12 ng/mL; in data set [36] (-2 h, during exposure), 8 ng/mL; in data set [36] (-3 h, during exposure), 6 ng/mL.
